Molecules are shown by their SMILES. “And” between values parts separate entries of the source, which are not always exact repeats. Identical values can stand only once.

This assay concerns the target T1, Protein kinase Pfmrk (Plasmodium falciparum, UniProt P90584).
T1 sequence (P90584 whole entry): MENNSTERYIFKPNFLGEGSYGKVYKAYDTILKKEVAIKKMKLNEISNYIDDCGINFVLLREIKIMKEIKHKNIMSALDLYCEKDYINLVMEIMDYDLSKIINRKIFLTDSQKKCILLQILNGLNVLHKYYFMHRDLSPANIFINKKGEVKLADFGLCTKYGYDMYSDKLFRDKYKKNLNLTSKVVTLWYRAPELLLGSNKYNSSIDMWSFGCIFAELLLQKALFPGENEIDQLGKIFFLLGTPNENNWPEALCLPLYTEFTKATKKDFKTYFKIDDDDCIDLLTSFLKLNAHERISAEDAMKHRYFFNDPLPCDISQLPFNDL
Put plainly: Inhibition of Plasmodium falciparum cyclin-dependent kinase. The method, boiled down: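 Recombinant 6xHIS-tagged Plasmodial CDK (3.0 μg) expressed in E. coli, assayed with 2.0 μg GST-tagged cyclin Pfcyc-1 and 5.0 μg RNA polymerase II CTD substrate in 40 mM Hepes pH 7.5, 30 mM MnCl₂, 2.0 mM DTT. Enzyme and compound preincubated 5 min at 30 °C. Reaction started with [γ-32P]ATP plus 12.5 μM ATP, run 35 min at 30 °C. Filter plate washed with phosphoric acid, counted by scintillation. Triplicates; IC50 from concentration range.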
The IC50 is the concentration that gives 50% inhibition. For the compound `CCOC(=O)c1cc([N+](=O)[O-])ccc1Cl`, 87 µM corresponded to half-maximal inhibition (IC50). As to `NNC(Cc1c[nH]c2ccccc12)C(=O)O` (stereo unspecified), the IC50 came out at 182 µM.

`CC1NN=C(c2ccccc2)C1[N+](=O)[O-]` (stereo unspecified) had an IC50 of 394 µM. This IC50 lies about 2.2-fold higher than the previous one. For `O=C(/C=C/c1ccccn1)c1ccc([N+](=O)[O-])cc1` the value was 18 µM; for `O=C1Nc2ccc([N+](=O)[O-])cc2/C1=C/c1ccccc1O`, 35 µM.

As to `O=C1c2cc(F)ccc2-n2c1nc1ncccc1c2=O`, half-maximal inhibition (IC50) required 4.7 µM. For `Cc1cc(Cl)ccc1NC(=O)c1cccc([N+](=O)[O-])c1`, the IC50 came out at 69 µM. This IC50 is about 15-fold higher than that of the compound before. The result for `O=C(/C=C/c1ccccc1)c1cccc([N+](=O)[O-])c1` reads 10 µM. Regarding `CC(=O)Nc1ccc(C(=O)/C=C/c2ccccc2)cc1`, the IC50 turned out to be 17 µM. The result for `O=C(Cl)c1c2c(nc3c(Cl)cc(Cl)cc13)-c1ccc(Cl)cc1CC2` reads 25 µM. The result for `CN1C(=O)/C(=C\C(=O)c2ccc(Br)cc2)c2ccccc21` reads 29 µM.

The compound `O=C1NC(=O)/C(=C2/C(=O)Nc3ccc(F)cc32)S1` showed an IC50 of 30 µM. This IC50 and that of the compound before are within 1.5-fold of each other. The compound `COc1ccc(-c2nnc(N(CCO)CCO)o2)cc1` displayed an IC50 of 35.8 µM. This IC50 and that of the compound before are within 1.5-fold of each other. `CCOC(=O)/C(=C\c1ccccn1)C(=O)c1ccc([N+](=O)[O-])cc1` showed a 50% inhibitory concentration (IC50) of 61 µM.

Regarding `O=C1Nc2ccccc2/C1=C/C(=O)c1ccccc1`, the IC50 was found to be 4 µM. As for `O=C1Nc2ccccc2/C1=C\c1ccc(C(F)(F)F)cc1`, the IC50 was found to be 138 µM.

In turn, `O=C1c2ccc(Cl)cc2-n2c1nc1ncccc1c2=O` came in with an IC50 of 3.5 µM. For the compound `COc1ccc2c(c1)/C(=C1\SC(=S)NC1=O)C(=O)N2`, the IC50 was determined as 17.1 µM. `O=S(=O)(O)c1cc(O)c(/N=N/c2ccc(O)cc2O)c2ccccc12` displayed an IC50 of 11 µM. The result for `O=[N+]([O-])c1cc(S(=O)(=O)Nc2ccc(C(F)(F)F)cc2)sc1Cl` reads 2.5 µM; that for `N#C/C(=C1\OC(=O)N(c2ccc(Cl)cc2)C1=O)c1ccc(Cl)cc1`, 14 µM. On to `O=C(CCl)Nc1nc2c(Cl)cccc2s1`, for which the IC50 is 38 µM and 38.3 µM.

For `NC(=S)NC1(c2ccccc2)OC(=O)c2ccccc21` (stereo unspecified), 70 µM corresponded to half-maximal inhibition (IC50). For `O=C1c2cc([N+](=O)[O-])ccc2-n2c1nc1ncccc1c2=O` the value was 0.13 µM; for `Cc1ccc(C(=O)/C=C2\C(=O)Nc3ccc(Br)cc32)cc1`, 2.9 µM. For `O=C1/C(=C/c2ccccn2)CCc2ccccc21` the value was 17 µM; for `O=C(N=C(S)Nc1cc([N+](=O)[O-])ccc1O)c1ccc(Cl)cc1Cl`, 10 µM; for `Cn1cc(C(=O)C(C)(C)N)c2ccccc21`, 46.2 µM.

As to `O=C1Nc2ccc([N+](=O)[O-])cc2C1=O` [5-NITROISATIN], the IC50 came out at 5.9 µM. The compound `O=c1cc(-c2ccc(O)cc2)oc2cc(O)cc(O)c12` [APIGENIN] gave an IC50 of 7 µM. The IC50 values of the last two compounds are within 1.5-fold of each other.

Regarding `CCN(CC)CCCC(C)Nc1ccnc2cc(Cl)ccc12` (stereo unspecified) [CHLOROQUINE], the midpoint of inhibition, the IC50, lay at 150 µM.

On to `O=c1c(-c2ccc(O)cc2)coc2cc(O)cc(O)c12` [GENISTEIN], for which it took 93 µM to reach half-maximal inhibition (IC50). Compared with the last compound, the IC50 is about 1.6-fold lower. In turn, `CN(C)CCCn1cc(C2=C(c3c[nH]c4ccccc34)C(=O)NC2=O)c2ccccc21` [GF-109203] displayed an IC50 of 24 µM. For `OC(c1cc(C(F)(F)F)nc2c(C(F)(F)F)cccc12)C1CCCCN1` (stereo unspecified) [MEFLOQUINE] the value was 12 µM. For `O=c1c(O)c(-c2cc(O)c(O)c(O)c2)oc2cc(O)cc(O)c12` [MYRICETIN] the value was 157 µM; for `Cn1cnc2c(NCc3ccccc3)nc(NCCO)nc21` [OLOMOUCINE], 1100 µM.

These data come from ChEMBL document CHEMBL1138793, “A three-dimensional in silico pharmacophore model for inhibition of Plasmodium falciparum cyclin-dependent kinases and discovery of different classes of novel Pfmrk specific inhibitors” (J Med Chem, 2004).
